Data: ChEMBL document CHEMBL2396525, “Synthesis and anti-HCMV activity of 1-[ω-(phenoxy)alkyl]uracil derivatives and analogues thereof” (Bioorg Med Chem, 2013)
Calls of active or inactive are those of the source. The rule behind the calls is not given here.

Columns and labels:
Human alphaherpesvirus 3 [1] = experiment: Antiviral activity against Varicella-zoster virus OKA; format: functional; conditions: strain Oka vaccine
Method in brief: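 Confluent cell monolayers were infected with 10 or 100 PFU of VZV in the presence of serial compound dilutions. Plaque formation was recorded once untreated infected controls reached completion. EC50 was the concentration that reduced plaque formation by 50%.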

[2] = system: Human immunodeficiency virus 1; experiment: Antiviral activity against HIV1 3B infected in human CEM cells assessed as inhibition of virus-induced giant cell formation after 4 to 5 days; format: functional, organism-based; conditions: CCRF-CEM
Method in brief: (§1)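 CEM cells at about 3 × 10^5 cells/mL were infected with 100 CCID50 of HIV per mL, with compound dilutions present. They were incubated 4–5 days at 37 °C in humidified CO2, and syncytia were scored microscopically. EC50 is the concentration that inhibits giant cell formation by 50%.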

[3] = Cytotoxicity against HEL assessed as minimum cytotoxic concentration required to cause microscopically detectable alteration in cell morphology; format: cell-based; conditions: human, HEL cells
Human alphaherpesvirus 1 [4] = experiment: Antiviral activity against thymidine kinase deficient acyclovir-resistant Herpes simplex virus type 1 KOS; format: functional, organism-based
[5] = system: Respiratory syncytial virus; experiment: Antiviral activity against Respiratory syncytial virus Long; format: functional, organism-based
Method in brief: (§2)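 Confluent HEL, Vero, HeLa or MDCK cell cultures were inoculated with 100 CCID50 of virus alongside varying compound concentrations. Cytopathicity was scored when it reached completion in untreated virus controls. EC50 is the concentration that reduces virus-induced cytopathogenicity by 50%.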

Sindbis virus = experiment: Antiviral activity against Sindbis virus; format: functional, organism-based; method in brief: as §2
Human alphaherpesvirus 2 [6] = experiment: Antiviral activity against Herpes simplex virus type 2 G; format: functional, organism-based; conditions: strain G; method in brief: as §2
[7] = system: Human immunodeficiency virus 2; experiment: Antiviral activity against HIV2 ROD infected in human CEM cells assessed as inhibition of virus-induced giant cell formation after 4 to 5 days; format: functional, organism-based; conditions: ISOLATE ROD, CCRF-CEM; method in brief: as §1
Human alphaherpesvirus 2 [8] = experiment: Antiviral activity against Herpes simplex virus type 2 Lyons; format: functional, organism-based; method in brief: as §2
Punta Toro virus = experiment: Antiviral activity against Punta Toro virus; format: functional, organism-based; method in brief: as §2
Coxsackievirus B4 = experiment: Antiviral activity against Coxsackie B4 virus; format: functional, organism-based; method in brief: as §2
Human respirovirus 3 = experiment: Antiviral activity against Parainfluenza virus 3; format: functional, organism-based; method in brief: as §2
Feline coronavirus = experiment: Antiviral activity against Feline coronavirus; format: functional, organism-based
Influenza A virus [9] = experiment: Antiviral activity against Influenza virus A virus H1N1; format: functional, organism-based
Method in brief: (§3)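 The assay was a cell-based cytopathicity inhibition test on confluent monolayers with serial compound dilutions. EC50 was the concentration that reduced virus-induced cytopathicity by 50%.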

[10] = system: Mammalian orthoreovirus 1; experiment: Antiviral activity against Reovirus-1; format: functional, organism-based; method in brief: as §2
Human betaherpesvirus 5 [11] = experiment: Antiviral actiivty against Human herpesvirus 5 Davis infected in HEL assessed as reduction of virus-induced plaque formation; format: functional, organism-based; conditions: Human betaherpesvirus 5, Davis
Method in brief: (§4)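 HCMV strains AD-169 and Davis were tested on confluent human embryonic lung fibroblast monolayers infected with 100 PFU in the presence of serial compound concentrations. Plaques were counted once formation was complete in untreated infected controls. EC50 is the concentration that cuts plaque formation by 50%.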

Vaccinia virus = experiment: Antiviral activity against Vaccinia virus Lederle; format: functional, organism-based; conditions: Orthopoxvirus vaccinia
[12] = system: Vesicular stomatitis virus; experiment: Antiviral activity against Vesicular stomatitis virus; format: functional, organism-based
Human betaherpesvirus 5 [13] = experiment: Antiviral actiivty against Human herpesvirus 5 AD169 infected in HEL assessed as reduction of virus-induced plaque formation; format: functional, organism-based; conditions: Human betaherpesvirus 5, AD169; method in brief: as §4
Human alphaherpesvirus 1 [14] = experiment: Antiviral activity against Herpes simplex virus type 1 KOS; format: functional, organism-based; method in brief: as §2
Influenza B virus = experiment: Antiviral activity against Influenza B virus; format: functional, organism-based; method in brief: as §3
HEL = experiment: Cytotoxicity against HEL; format: cell-based; conditions: human
Influenza A virus [15] = experiment: Antiviral activity against Influenza virus A virus H3N2; format: functional, organism-based; method in brief: as §3
Human alphaherpesvirus 3 [16] = experiment: Antiviral activity against Varicella-zoster virus YS; format: functional, organism-based
Method in brief: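 VZV was assayed by plaque formation. Confluent cell cultures received 10 or 100 PFU with varying compound concentrations, and plaques were recorded once complete in untreated infected controls. EC50 is the concentration that reduces plaque formation by 50%.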

SMILES | Activity (Human alphaherpesvirus 3 [1]) | Activity [2] | MCC [3] | Activity (Human alphaherpesvirus 1 [4]) | Activity [5] | Activity (Sindbis virus) | Activity (Human alphaherpesvirus 2 [6]) | Activity [7] | Activity (Human alphaherpesvirus 2 [8]) | Activity (Punta Toro virus) | Activity (Coxsackievirus B4) | Activity (Human respirovirus 3) | Activity (Feline coronavirus) | Activity (Influenza A virus [9]) | Activity [10] | EC50 (Human betaherpesvirus 5 [11]) | Activity (Vaccinia virus) | Activity [12] | EC50 (Human betaherpesvirus 5 [13]) | Activity (Human alphaherpesvirus 1 [14]) | further results
Cc1cccc(OCCCCCn2ccc(=O)[nH]c2=O)c1 | inactive | inactive | > 100 µM | inactive | inactive | inactive | inactive | inactive | inactive | inactive | inactive | inactive | inactive | inactive | inactive | 55 µM | inactive | inactive | 45 µM | inactive | Activity (Influenza B virus): inactive; CC50 (HEL): > 100 µM; Activity (Influenza A virus [15]): inactive; Activity (Human alphaherpesvirus 3 [16]): inactive
Nc1ccc(OCCCCCn2ccc(=O)[nH]c2=O)cc1 | inactive | inactive | > 100 µM | inactive | inactive | inactive | inactive | inactive | inactive | inactive | inactive | inactive | inactive | inactive | inactive | 55 µM | inactive | inactive | 55 µM | inactive | Activity (Influenza B virus): inactive; CC50 (HEL): > 100 µM; Activity (Influenza A virus [15]): inactive; Activity (Human alphaherpesvirus 3 [16]): inactive
O=c1ccn(CCCCCCCCOc2ccc(Br)cc2)c(=O)[nH]1 | inactive | inactive | ≥ 100 µM | inactive | inactive | inactive | inactive | inactive | inactive | inactive | inactive | inactive | inactive | inactive | inactive | 8.9 µM | inactive | inactive | 12 µM | inactive | Activity (Influenza B virus): inactive; CC50 (HEL): > 100 µM; Activity (Influenza A virus [15]): inactive; Activity (Human alphaherpesvirus 3 [16]): inactive
N#Cc1ccc(OCCCCCn2ccc(=O)[nH]c2=O)cc1 | inactive | inactive | 100 µM | inactive | inactive | inactive | inactive | inactive | inactive | inactive | inactive | inactive | inactive | inactive | inactive | 5.5 µM | inactive | inactive | 8.9 µM | inactive | Activity (Influenza B virus): inactive; CC50 (HEL): 100 µM; Activity (Influenza A virus [15]): inactive; Activity (Human alphaherpesvirus 3 [16]): inactive
Cc1ccc(OCCCCCn2ccc(=O)[nH]c2=O)cc1 | inactive | inactive | 100 µM | inactive | inactive | inactive | inactive | inactive | inactive | inactive | inactive | inactive | inactive | inactive | inactive | > 20 µM | inactive | inactive | > 20 µM | inactive | Activity (Influenza B virus): inactive; CC50 (HEL): > 100 µM; Activity (Influenza A virus [15]): inactive; Activity (Human alphaherpesvirus 3 [16]): inactive
